Laboratory results: ChEMBL document CHEMBL4007511, “Synthesis and Biological Evaluation of Bile Acid Analogues Inhibitory to Clostridium difficile Spore Germination” (J Med Chem, 2017)
Active and inactive are the calls of the source. The rule behind the calls is not given here.

Key:
[1] = tested on: Clostridioides difficile; experiment: Antibacterial activity against Clostridium difficile NAP1 assessed as concentration required for complete inhibition of TCA-induced spore germination measured after 20 mins under anaerobic condition; type: functional; details: NAP1, 20 min, read-out: MEC
Summary of the method: (§1)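 Spores (~0.5 McFarland, heat-treated 65 °C for 30 min) inoculated anaerobically into pre-reduced (2–3 h) BHIS (0.5% yeast extract, 0.1% L-cysteine) containing 2000 μM taurocholate plus analogue at varying concentrations; OD600 read each minute for 20 min, normalized to t0. Complete inhibition = relative OD600 ≥0.95 at 20 min; triplicate wells, solvent (DMSO or DMSO/ethanol) controls.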

[2] = in vitro; details: human, Caco-2
[3] = tested on: Clostridioides difficile; experiment: Inhibition of TCA-induced spore germination in Clostridium difficile NAP1 assessed as spore germination at 10 uM measured after 20 mins under anaerobic condition by phase-contrast microscopic analysis relative to control; type: functional; design: scale not given: the % may be the effect or the level left
Summary of the method: (§2)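 Heat-treated spores exposed to BHIS with 2000 μM taurocholate plus analogue or DMSO control; t0 samples put on ice at once, t20 samples held 20 min at room temperature then iced; phase-bright spores and phase-dark germinated cells counted by hemocytometer under phase-contrast. % germination of total cells; relative value = (t20−t0) test/(t20−t0) control; triplicate, mean ± SD.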

[4] = in vitro; details: human, Caco-2; remark: listed apart in the source
[5] = tested on: Clostridioides difficile; experiment: Induction of spore germination in Clostridium difficile NAP1 at 1500 to 2000 uM measured after 20 mins under anaerobic condition
[6] = tested on: Clostridioides difficile; experiment: Inhibition of TCA-induced spore germination in Clostridium difficile NAP1 assessed as compound concentration required for complete inhibition by spectrophotometric method; type: functional; details: read-out: MEC; summary of the method: as §1
[7] = tested on: Clostridioides difficile; experiment: Inhibition of taurocholate/glycine-induced spore germination in Clostridium difficile 630 preincubated for 15 mins followed by taurocholate/glycine addition measured every minute for 90 mins; type: functional
[8] = tested on: Clostridioides difficile; experiment: Inhibition of TCA-induced spore germination in Clostridium difficile NAP1 at 50 uM measured after 20 mins under anaerobic condition by phase-contrast microscopic analysis; type: functional; summary of the method: as §2
[9] = human, caco-2, 10 µM
[10] = human, caco-2, 10 µM; remark: listed apart in the source
[11] = target: Clostridioides difficile; experiment: Inhibition of TCA-induced spore germination in Clostridium difficile NAP1 at 0.2 mM using varying levels of TCA measured after 20 mins under anaerobic condition; type: functional
[12] = target: Clostridioides difficile; experiment: Competitive inhibition of taurocholate-induced spore germination in Clostridium difficile UK1 at 0.2 mM by Michaelis-Menten kinetic analysis; type: functional

SMILES	minimal effective concentration [1] [µM]	also measured
COC(=O)CC[C@@H](C)[C@H]1CC[C@H]2[C@H]3[C@H](CC[C@]12C)[C@@]1(C)CC[C@@H](O)C[C@H]1C[C@@]3(C)O	50	–
COC(=O)CC[C@@H](C)[C@H]1CC[C@H]2[C@@H]3C[C@H](O)[C@@H]4C[C@H](O)CC[C@]4(C)[C@H]3CC[C@]12C	500	–
CO[C@@H]1CC[C@@]2(C)[C@@H](C1)C[C@@H](OS(=O)(=O)[O-])[C@@H]1[C@@H]2CC[C@]2(C)[C@@H]([C@H](C)CCC(=O)c3nnn[n-]3)CC[C@@H]12.[Na+].[Na+]	25	Papp A→B at 10 µM [2]: 0.4 ×10⁻⁶ cm/s; Activity [3]: 51%; Papp B→A at 10 µM [4]: 0.4 ×10⁻⁶ cm/s
CO[C@@H]1CC[C@@]2(C)[C@@H](C1)C[C@H](O)[C@@H]1[C@@H]2CC[C@]2(C)[C@@H]([C@H](C)CCC(=O)O)CC[C@@H]12	> 500	Activity [5]: Toxic
CCCCNC(=O)CC[C@@H](C)[C@H]1CC[C@H]2[C@@H]3[C@H](O)C[C@@H]4C[C@H](O)CC[C@]4(C)[C@H]3CC[C@]12C	500	–
CO[C@@H]1CC[C@@]2(C)[C@@H](C1)C[C@@H](O)[C@@H]1[C@@H]2CC[C@]2(C)[C@@H]([C@H](C)CCC(=O)O)CC[C@@H]12	> 100	Activity [5]: Toxic
CO[C@@H]1CC[C@@]2(C)[C@@H](C1)C[C@@H](OC)[C@@H]1[C@@H]2CC[C@]2(C)[C@@H]([C@H](C)CCC(=O)N3CCCC3)CC[C@@H]12	500	–
COC(=O)CC[C@@H](C)[C@H]1CC[C@H]2[C@@H]3[C@@H](O)C[C@@H]4C[C@H](O)CC[C@]4(C)[C@H]3CC[C@]12C	50	–
C[C@H](CCC(=O)NC(C)(C)CO)[C@H]1CC[C@H]2[C@@H]3[C@H](O)C[C@@H]4C[C@H](O)CC[C@]4(C)[C@H]3CC[C@]12C	500	–
COC(=O)CC[C@@H](C)[C@H]1CC[C@H]2[C@@H]3[C@H](OC)C[C@@H]4C[C@H](OC)CC[C@]4(C)[C@H]3CC[C@]12C	500	–
C[C@H](CCC(=O)N1CCCC1)[C@H]1CC[C@H]2[C@@H]3[C@H](O)C[C@@H]4C[C@H](O)CC[C@]4(C)[C@H]3CC[C@]12C	50	–
C[C@H](CCC(=O)O)[C@H]1CC[C@H]2[C@@H]3[C@@H](O)C[C@@H]4C[C@H](O)CC[C@]4(C)[C@H]3CC[C@]12C [URSODIOL]	–	minimal effective concentration [6]: 500 µM
COC(=O)CC[C@@H](C)[C@H]1CC[C@H]2[C@@H]3[C@H](OC)C[C@@H]4C[C@H](O)CC[C@]4(C)[C@H]3CC[C@]12C	500	–
C[C@H](CCC(=O)Nc1cccc(S(=O)(=O)O)c1)[C@H]1CC[C@H]2[C@@H]3[C@H](O)C[C@@H]4C[C@H](O)CC[C@]4(C)[C@H]3C[C@H](O)[C@]12C	> 1000	IC50 [7]: 58 µM; Activity [3]: 78%
CCCCNC(=O)CC[C@@H](C)[C@H]1CC[C@H]2[C@@H]3[C@@H](O)C[C@@H]4C[C@H](O)CC[C@]4(C)[C@H]3CC[C@]12C	500	–
CO[C@@H]1CC[C@@]2(C)[C@@H](C1)C[C@H](OS(=O)(=O)[O-])[C@@H]1[C@@H]2CC[C@]2(C)[C@@H]([C@H](C)CCC(=O)N3CCCC3)CC[C@@H]12.[Na+]	50	inhibition [8]: Active; Papp [9]: 2.1 ×10⁻⁶ cm/s; Activity [3]: 9%; Papp [10]: 0.1 ×10⁻⁶ cm/s; Ki [11]: 20 µM

SMILES	minimal effective concentration [1] [µM]	also measured
C[C@H](CCC(=O)O)[C@H]1CC[C@H]2[C@@H]3[C@@H](OS(=O)(=O)O)C[C@@H]4C[C@H](O)CC[C@]4(C)[C@H]3CC[C@]12C	3000	–
CC(=O)O[C@@H]1CC[C@@]2(C)[C@@H](C1)C[C@@H](OC(C)=O)[C@@H]1[C@@H]2CC[C@]2(C)[C@@H]([C@H](C)CCC(N)=O)CC[C@@H]12	50	–
COC(=O)CC[C@@H](C)[C@H]1CC[C@H]2[C@@H]3[C@H](O)C[C@@H]4C[C@H](OC)CC[C@]4(C)[C@H]3CC[C@]12C	500	–
C[C@H](CCC(=O)O)[C@H]1CC[C@H]2[C@@H]3[C@H](O)C[C@@H]4C[C@H](O)CC[C@]4(C)[C@H]3CC[C@]12C [CHENODIOL]	500	–
CC(=O)O[C@@H]1CC[C@@]2(C)[C@@H](C1)C[C@H](OC(C)=O)[C@@H]1[C@@H]2CC[C@]2(C)[C@@H]([C@H](C)CCC(N)=O)CC[C@@H]12	50	Activity [5]: Toxic
CO[C@@H]1CC[C@@]2(C)[C@@H](C1)C[C@H](OC)[C@@H]1[C@@H]2CC[C@]2(C)[C@@H]([C@H](C)CCC(=O)O)CC[C@@H]12	> 1000	Activity [3]: 75%
COC(=O)CC[C@@H](C)[C@H]1CC[C@H]2[C@@H]3[C@@H](OC)C[C@@H]4C[C@H](OC)CC[C@]4(C)[C@H]3CC[C@]12C	500	–
COC(=O)CC[C@@H](C)[C@H]1CC[C@H]2[C@@H]3[C@@H](O)C[C@@H]4C[C@H](OC)CC[C@]4(C)[C@H]3CC[C@]12C	500	–
COC(=O)CC[C@@H](C)[C@H]1CC[C@H]2[C@@H]3[C@@H](OC)C[C@@H]4C[C@H](O)CC[C@]4(C)[C@H]3CC[C@]12C	500	–
COC(=O)CC[C@@H](C)[C@H]1CC[C@H]2[C@@H]3[C@H](O)C[C@@H]4C[C@H](O)CC[C@]4(C)[C@H]3CC[C@]12C	500	Activity [3]: 73%; Ki [12]: 44 µM; Ki [11]: 118 µM
C[C@H](CCC(=O)O)[C@H]1CC[C@H]2[C@@H]3C[C@H](O)[C@@H]4C[C@H](O)CC[C@]4(C)[C@H]3CC[C@]12C [HYODEOXYCHOLIC_ACID]	500	Activity [5]: Toxic
CO[C@@H]1CC[C@@]2(C)[C@@H](C1)C[C@H](OC)[C@@H]1[C@@H]2CC[C@]2(C)[C@@H]([C@H](C)CCC(=O)N3CCCC3)CC[C@@H]12	1000	–
C[C@H](CCC(C)(C)O)[C@H]1CC[C@H]2[C@H]3[C@H](CC[C@]12C)[C@@]1(C)CC[C@@H](O)C[C@H]1C[C@@]3(C)O	> 1000	–
CO[C@H]1C[C@@H]2C[C@H](O)CC[C@]2(C)[C@H]2CC[C@]3(C)[C@@H]([C@H](C)CCC(=O)O)CC[C@H]3[C@H]12	> 500	Activity [5]: Toxic
C[C@H](CCC(=O)N1CCCC1)[C@H]1CC[C@H]2[C@@H]3[C@@H](O)C[C@@H]4C[C@H](O)CC[C@]4(C)[C@H]3CC[C@]12C	100	–
